Test results from paper PMC2873069 (The journal of maternal-fetal & neonatal medicine : the …, 2010).
Entries after “also recorded” stand apart in the source; their conditions may differ. Where two headings read alike, the source gives them in different places.

Legend:
[1] = cited from earlier work; for pharmacologic activity: hepatic metabolites
[2] = cited from earlier work
[3] = test system: perfused placental tissue; experiment: Effect of bupropion on placental tissue viability; parameters: species or system human; conditions: for effect on placental viability and functional parameters: 150 ng/ml and 450 ng/ml bupropion
[4] = test system: term human placental lobule; type: in vitro ADME; conditions: for fetal/maternal concentration ratio: HSA 30 mg/ml
[5] = type: physicochemical
Procedure, shortened: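 Test compound as the [3H] form recirculated for 4 h through the closed perfusion circuit (glassware, teflon tubing, tygon peristaltic-pump tubing) without placenta, in M199 with dextran 40, heparin, gentamicin, sulfamethoxazole and trimethoprim at 37 °C. Run without and with human serum albumin at 30 mg/mL. Loss of radiolabel from the medium was tracked over 4 h.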

placental tissue enzymes = experiment: Metabolism of bupropion by placental tissue during perfusion; conditions: end of 4 hours of perfusion
[6] = bupropion 150 ng/mL, 4 hours of perfusion
[7] = bupropion 450 ng/mL, 4 hours of perfusion
[8] = end of 4-hour perfusion, independent of initial concentration

## CC(NC(C)(C)C)C(O)c1cccc(Cl)c1 (centres unmarked) [erythrohydrobupropion]
[1]
  pharmacologic activity: very low activity

## CC(NC(C)(C)C)C(=O)c1cccc(Cl)c1 (centres unmarked) [bupropion]
[2]; no reference given
  octanol/water partition coefficient: 3.21
  pKa: 7.6
[3]
  effect on placental viability and functional parameters: did not affect; also recorded: do not adversely affect
[3]; [6]
  O2 consumption, % of control period: 114 ± 37%
  O2 consumption, experimental period: 6.6 ± 1.6 mL/min/kg
  O2 transfer, % control period: 56 ± 21%
  O2 transfer, experimental period: 0.22 ± 0.1 mL/min/kg
[3]; [7]
  O2 consumption, % of control period: 98 + 38%
  O2 consumption, experimental period: 3.7 + 1.2 mL/min kg
  O2 transfer, % control period: 43 + 16%
[3]; bupropion transfused in presence of HSA
  release of hCG at the end of the experimental period (control period = 100%): 94 ± 12%
[4]; 150 ng/ml, 4 hours
  decline in concentration in the maternal circuit (shape): biphasic
[4]; 150 ng/ml, from time 0
  time at which equilibrium was achieved in the fetal circuit: 180 min
[4]; 450 ng/ml, end of 4 hours
  fetal circuit concentration as % of initial concentration: 23 ± 2%
[4]; bupropion 150 ng/ml in maternal circuit, end of 4-hour perfusion
  fetal/maternal concentration ratio: 1.07 ± 0.22
[4]; bupropion 450 ng/ml in maternal circuit, end of 4-hour perfusion
  fetal/maternal concentration ratio: 1.00 ± 0.14
[4]; [8]
  fraction of drug remaining in the maternal circuit: 32 ± 5%
  fraction of drug retained by placental tissue: 48 ± 6%
[4]; initial maternal concentration 150 ng/ml, 4 hours
  concentration in the fetal circuit at the end of the experiment: 35 ± 4 ng/mL
[4]; initial maternal concentration 450 ng/ml, 4 hours
  concentration in the fetal circuit at the end of the experiment: 104 ng/mL

## [^3H]-bupropion
[5]; 4 hours recirculation in absence of placenta
  binding to glassware and teflon tubing: negligible
[5]; 4 hours recirculation in absence of placenta, no HSA
  decline of initial amount in the medium: 40%
[5]; after addition of 30 mg/mL HSA to the perfusion medium
  reduction of binding to tygon tubing: 25%

## C[C@H]1NC(C)(C)CO[C@]1(O)c1cccc(Cl)c1 [hydroxybupropion]
[1]; hepatic metabolite
  pharmacologic activity relative to the parent compound: ~50%

## Cc1cc(=O)n(-c2ccccc2)n1C [AP, antipyrine]
[2]
  binding to plasma proteins and human serum albumin: minimal binding
[4]; antipyrine 20 μg/mL co-transfused marker, 4 hours
  transplacental transfer to the fetal circuit: approximately 50%

## C[C@H](NC(C)(C)C)[C@@H](O)c1cccc(Cl)c1 [threohydrobupropion]
[3]
  effect on placental viability and functional parameters: do not adversely affect
Placental tissue enzymes
  ratio of metabolite to parent drug in placental tissue: 0.06
  ratio of metabolite to parent drug in the fetal circuit: 0.07
  ratio of metabolite to parent drug in the maternal circuit: 0.08
[1]
  pharmacologic activity: very low activity
